Consider one compound from ChEMBL document CHEMBL4680226, “Design, synthesis, and evaluation of N-phenyl-4-(2-phenylsulfonamido)-benzamides as microtubule-targeting agents in drug-resistant cancer cells, displaying HDAC inhibitory response” (Eur J Med Chem, 2020).

As a reminder, the GI50 is the concentration that inhibits growth by half. Low readings indicate greater sensitivity of the cells, high ones lower sensitivity of the cells. In general, IC50 refers to the concentration that inhibits the measured activity by half.

Activity calls are given as the source filed them. The rule behind the calls is not given here.

One test concerns KB. Put plainly: Antiproliferative activity against human KB cells incubated for 48 hrs by SRB assay. The format is functional. The essentials: (§1)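 KB parental and resistant sublines kept in RPMI 1640 with 5% FBS at 37 °C, 5% CO2. Cells plated, left overnight, then given graded compound concentrations for 48 h. A time-zero plate was fixed with 10% TCA at dosing. Cells were stained with 0.4% SRB in 1% acetic acid, unbound dye washed off, bound dye dissolved in 10 mM Tris base, and absorbance read at 515 nm.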
(In general: The SRB assay estimates cell density from bound dye.)

The nature of test [1]: Antiproliferative activity against human KB7D cells incubated for 48 hrs by SRB assay. It counts as functional. The gist of the method:
as §1

In the next test the target is Histone deacetylase 2 (Homo sapiens, UniProt Q92769). Kind of test: Inhibition of recombinant human C-terminal GST-tagged HDAC2 (1 to 488 residues) expressed in baculovirus infected insect cells using RHKKAc-AMC as substrate measured after 60 mins by fluorescence assay.
Sequence of Histone deacetylase 2 (Q92769 whole entry, the tested form may be a part): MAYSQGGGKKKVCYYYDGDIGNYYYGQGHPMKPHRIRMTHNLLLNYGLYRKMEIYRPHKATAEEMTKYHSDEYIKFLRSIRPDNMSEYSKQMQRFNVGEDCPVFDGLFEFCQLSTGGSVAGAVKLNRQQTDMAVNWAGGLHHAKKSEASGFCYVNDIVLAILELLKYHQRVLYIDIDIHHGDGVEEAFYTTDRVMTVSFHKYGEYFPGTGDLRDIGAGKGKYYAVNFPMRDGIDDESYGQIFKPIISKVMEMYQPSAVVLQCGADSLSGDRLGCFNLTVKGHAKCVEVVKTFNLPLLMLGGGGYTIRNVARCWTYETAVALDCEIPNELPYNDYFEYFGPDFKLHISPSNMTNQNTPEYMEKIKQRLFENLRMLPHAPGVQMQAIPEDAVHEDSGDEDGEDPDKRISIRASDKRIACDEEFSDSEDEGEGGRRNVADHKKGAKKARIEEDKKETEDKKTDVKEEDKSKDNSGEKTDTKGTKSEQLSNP
For test [2], the target named is Histone deacetylase 3/Nuclear receptor corepressor 2 (HDAC3/NCoR2) (Homo sapiens, UniProt O15379). Kind of test: Inhibition of human recombinant HDAC3/NCOR2 using RHKKAc-AMC as substrate measured after 60 mins by fluorescence assay. The format is protein-complex assay.
Sequence of Histone deacetylase 3/Nuclear receptor corepressor 2 (HDAC3/NCoR2) (O15379 whole entry): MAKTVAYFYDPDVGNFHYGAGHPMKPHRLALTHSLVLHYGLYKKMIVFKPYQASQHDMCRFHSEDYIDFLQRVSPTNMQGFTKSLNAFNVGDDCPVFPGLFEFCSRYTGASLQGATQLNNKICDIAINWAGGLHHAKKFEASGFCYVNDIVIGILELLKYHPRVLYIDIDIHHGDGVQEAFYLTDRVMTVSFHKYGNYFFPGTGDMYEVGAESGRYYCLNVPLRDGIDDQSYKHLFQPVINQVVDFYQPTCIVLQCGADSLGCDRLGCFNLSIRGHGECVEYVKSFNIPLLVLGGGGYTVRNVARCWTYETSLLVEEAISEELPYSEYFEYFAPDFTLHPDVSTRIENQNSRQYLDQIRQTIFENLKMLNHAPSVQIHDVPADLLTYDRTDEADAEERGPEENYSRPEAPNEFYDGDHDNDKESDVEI
Sequence of Histone deacetylase 3/Nuclear receptor corepressor 2 (HDAC3/NCoR2) (Q9Y618 whole entry, further chain): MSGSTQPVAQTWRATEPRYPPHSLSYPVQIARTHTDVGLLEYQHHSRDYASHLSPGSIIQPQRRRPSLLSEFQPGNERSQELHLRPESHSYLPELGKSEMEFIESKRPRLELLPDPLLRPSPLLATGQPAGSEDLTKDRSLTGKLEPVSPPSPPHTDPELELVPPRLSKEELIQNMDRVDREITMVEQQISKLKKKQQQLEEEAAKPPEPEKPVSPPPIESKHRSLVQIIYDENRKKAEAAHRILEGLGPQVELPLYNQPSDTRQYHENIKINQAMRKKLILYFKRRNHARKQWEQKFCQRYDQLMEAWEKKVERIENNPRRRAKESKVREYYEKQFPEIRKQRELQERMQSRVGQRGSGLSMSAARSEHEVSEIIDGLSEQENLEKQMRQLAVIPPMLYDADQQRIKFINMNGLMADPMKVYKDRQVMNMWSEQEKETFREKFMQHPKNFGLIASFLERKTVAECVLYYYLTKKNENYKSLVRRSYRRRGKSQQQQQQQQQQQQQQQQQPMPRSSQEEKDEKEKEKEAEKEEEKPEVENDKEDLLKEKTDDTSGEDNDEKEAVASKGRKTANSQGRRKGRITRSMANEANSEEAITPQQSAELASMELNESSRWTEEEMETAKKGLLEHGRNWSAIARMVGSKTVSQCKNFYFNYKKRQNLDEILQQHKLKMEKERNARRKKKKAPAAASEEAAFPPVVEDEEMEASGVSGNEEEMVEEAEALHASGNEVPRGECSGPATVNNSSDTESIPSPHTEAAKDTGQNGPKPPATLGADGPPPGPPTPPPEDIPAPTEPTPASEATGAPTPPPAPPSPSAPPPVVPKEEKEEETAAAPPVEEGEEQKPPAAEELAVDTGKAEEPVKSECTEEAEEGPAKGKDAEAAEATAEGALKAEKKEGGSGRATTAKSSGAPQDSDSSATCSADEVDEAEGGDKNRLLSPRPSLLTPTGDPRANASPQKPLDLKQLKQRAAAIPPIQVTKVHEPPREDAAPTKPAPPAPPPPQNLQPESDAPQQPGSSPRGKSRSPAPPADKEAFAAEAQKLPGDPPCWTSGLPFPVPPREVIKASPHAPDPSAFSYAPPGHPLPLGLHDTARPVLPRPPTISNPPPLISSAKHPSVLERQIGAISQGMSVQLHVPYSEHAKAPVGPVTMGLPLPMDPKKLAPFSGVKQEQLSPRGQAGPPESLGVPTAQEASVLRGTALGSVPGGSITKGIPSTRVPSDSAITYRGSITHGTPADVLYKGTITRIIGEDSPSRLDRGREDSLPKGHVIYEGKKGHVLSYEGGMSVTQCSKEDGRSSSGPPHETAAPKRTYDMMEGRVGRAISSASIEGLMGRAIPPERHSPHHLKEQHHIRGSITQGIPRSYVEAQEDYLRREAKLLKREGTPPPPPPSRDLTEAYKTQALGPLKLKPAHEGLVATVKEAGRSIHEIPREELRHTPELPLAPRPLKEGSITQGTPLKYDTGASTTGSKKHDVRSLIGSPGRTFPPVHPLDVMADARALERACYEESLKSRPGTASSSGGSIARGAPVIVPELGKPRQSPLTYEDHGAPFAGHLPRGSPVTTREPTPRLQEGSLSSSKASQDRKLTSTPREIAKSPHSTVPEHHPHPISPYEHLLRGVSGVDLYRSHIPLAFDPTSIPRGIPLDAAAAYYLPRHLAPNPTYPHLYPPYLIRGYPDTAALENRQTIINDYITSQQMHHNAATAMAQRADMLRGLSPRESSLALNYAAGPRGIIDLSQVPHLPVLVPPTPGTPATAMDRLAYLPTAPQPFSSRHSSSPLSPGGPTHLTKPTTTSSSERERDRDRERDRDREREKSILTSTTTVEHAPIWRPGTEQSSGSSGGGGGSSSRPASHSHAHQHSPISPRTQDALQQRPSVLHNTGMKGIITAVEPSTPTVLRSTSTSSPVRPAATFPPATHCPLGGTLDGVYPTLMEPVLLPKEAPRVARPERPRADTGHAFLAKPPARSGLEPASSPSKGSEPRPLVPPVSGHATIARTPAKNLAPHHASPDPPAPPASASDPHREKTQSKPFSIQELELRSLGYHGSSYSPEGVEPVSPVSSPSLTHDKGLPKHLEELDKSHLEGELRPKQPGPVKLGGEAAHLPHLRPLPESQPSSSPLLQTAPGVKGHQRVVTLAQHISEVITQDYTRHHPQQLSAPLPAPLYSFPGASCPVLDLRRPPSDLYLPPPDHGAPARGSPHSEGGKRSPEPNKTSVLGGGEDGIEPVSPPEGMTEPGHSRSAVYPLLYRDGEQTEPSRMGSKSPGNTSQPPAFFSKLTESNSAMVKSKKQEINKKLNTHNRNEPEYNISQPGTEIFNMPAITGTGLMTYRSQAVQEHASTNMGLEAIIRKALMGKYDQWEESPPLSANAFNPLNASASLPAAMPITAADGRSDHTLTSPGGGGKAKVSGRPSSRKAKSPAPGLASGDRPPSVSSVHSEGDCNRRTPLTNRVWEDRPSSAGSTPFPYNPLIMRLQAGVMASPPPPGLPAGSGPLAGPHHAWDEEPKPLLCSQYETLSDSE
The target of a further test is T1, Histone deacetylase 8 (Homo sapiens, UniProt Q9BY41).
T1 sequence (Q9BY41 whole entry): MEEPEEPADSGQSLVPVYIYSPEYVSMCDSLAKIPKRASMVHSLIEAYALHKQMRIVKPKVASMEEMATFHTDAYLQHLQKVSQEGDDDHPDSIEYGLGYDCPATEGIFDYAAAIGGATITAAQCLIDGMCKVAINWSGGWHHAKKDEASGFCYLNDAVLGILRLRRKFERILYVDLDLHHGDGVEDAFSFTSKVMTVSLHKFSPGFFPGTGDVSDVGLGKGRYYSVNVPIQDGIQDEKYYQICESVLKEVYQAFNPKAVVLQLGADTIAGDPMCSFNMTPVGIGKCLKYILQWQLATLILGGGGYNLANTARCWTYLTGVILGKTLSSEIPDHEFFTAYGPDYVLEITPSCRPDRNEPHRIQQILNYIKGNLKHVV
Put plainly: Inhibition of human recombinant HDAC8 using RHKAcKAc-AMC as substrate measured after 60 mins by fluorescence assay.

The test system of test [3] is KB-VIN. Put plainly: Induction of apoptosis in human KB-VIN cells assessed as increase in cleaved PARP expression by Western blot analysis. The format is functional, cell-based. The gist of the method:
(§2)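 Resistant KB cells attached overnight, then drug-treated at the stated concentrations and times (24 h or 48 h). Lysates were immunoblotted for cleaved PARP, caspase-3, -8 and -9, and γH2AX, with anti-mouse or anti-rabbit IgG secondaries.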

The subject of test [4] is KB7D. Put plainly: Induction of apoptosis in human KB7D cells assessed as increase in cleaved PARP expression by Western blot analysis. It counts as functional, cell-based. The gist of the method:
as §2
On the technique in general: A western blot detects proteins with antibodies after separation by electrophoresis.

Test [5] relates to KB7D. Kind of test: Induction of apoptosis in human KB7D cells assessed as increase in activated gammaH2AX expression by Western blot analysis. The format is functional, cell-based. The essentials:
as §2

For test [6], the system named is KB-VIN. Put plainly: Cell cycle arrest in human KB-VIN cells assessed as increase in accumulation at sub-G1 phase at 0.5 uM measured after 24 hrs by propidium iodide staining based flow cytometry. The format is functional. The essentials:
(§3)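 Cells seeded at 2.5×10^5 per well and exposed to DMSO or compound for the stated times. They were washed in PBS and fixed overnight in ice-cold 70% ethanol at −20 °C. Staining used propidium iodide 80 µg/mL with 0.1% Triton X-100 and RNase A 100 µg/mL in PBS. DNA content was read by FACScan flow cytometry.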
In general terms: In flow cytometry, cells or beads pass a laser one at a time.

Test [7] deals with KB-VIN. Put plainly: Induction of apoptosis in human KB-VIN cells assessed as increase in cleaved caspase-3 expression at 0.1 to 0.5 uM measured after 24 hrs by Western blot analysis. It counts as functional, cell-based. To be noted: dose 0.1-0.5 µM. The essentials: as §2
The subject of test [8] is KB-VIN. Put plainly: Induction of apoptosis in human KB-VIN cells assessed as increase in activated gammaH2AX expression at 0.1 to 0.5 uM measured after 24 hrs by Western blot analysis. It counts as functional, cell-based. To be noted: dose 0.1-0.5 µM. The gist of the method:
as §2

In test [9] the test system is KB-VIN. Put plainly: Cell cycle arrest in human KB-VIN cells assessed as increase in accumulation at sub-G1 phase at 0.05 uM measured after 48 hrs by propidium iodide staining based flow cytometry. The format is functional. The gist of the method: as §3
Test [10] has as its system KB-VIN. Put plainly: Induction of apoptosis in human KB-VIN cells assessed as increase in cleaved caspase-3 expression at 0.05 uM measured after 48 hrs by Western blot analysis. It counts as functional, cell-based. The essentials:
as §2

Test [11] deals with KB-VIN. Put plainly: Induction of apoptosis in human KB-VIN cells assessed as increase in cleaved caspase-8 expression at 0.05 uM measured after 48 hrs by Western blot analysis. The format is functional, cell-based. The essentials: as §2
Test [12] has as its system KB-VIN. Kind of test: Induction of apoptosis in human KB-VIN cells assessed as increase in activated gammaH2AX expression at 0.05 uM measured after 48 hrs by Western blot analysis. The format is functional, cell-based. The gist of the method:
as §2

Test [13] relates to KB7D. Kind of test: Induction of apoptosis in human KB7D cells assessed as increase in cleaved PARP expression at 0.01 to 0.1 uM measured after 48 hrs by Western blot analysis. It counts as functional, cell-based. To be noted: dose 0.01-0.1 µM. The essentials:
as §2

Test [14] concerns KB7D. Kind of test: Induction of apoptosis in human KB7D cells assessed as increase in cleaved caspase-8 expression at 0.01 to 0.1 uM measured after 48 hrs by Western blot analysis. To be noted: dose 0.01-0.1 µM. It counts as functional, cell-based. The essentials:
as §2

Test [15] deals with KB7D. Put plainly: Induction of apoptosis in human KB7D cells assessed as increase in cleaved caspase-9 expression at 0.01 to 0.1 uM measured after 48 hrs by Western blot analysis. To be noted: dose 0.01-0.1 µM. It counts as functional, cell-based. The gist of the method:
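KB-7D cells in RPMI 1640 with 5% FBS and 1% penicillin-streptomycin at 37 °C, 5% CO2, attached overnight. Treated with indicated concentrations for 24 or 48 h, lysed, and immunoblotted for cleaved caspases.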

The target in test [16] is T2, Tubulin (Homo sapiens) (UniProt P68371+Q9H4B7+P0DPH7+P68366+Q13509+Q71U36+P04350+Q3ZCM7+P07437+P68363+Q9BQE3+Q6PEY2+Q13885+Q9BVA1+Q9BUF5). Kind of test: Induction of microtubule disruption in human KB7D cells at 0.05 uM measured after 24 hrs by DAPI staining based deconvolution fluorescence microscopic analysis. It counts as cell-based. The gist of the method: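 Cells on glass coverslips treated 24 h, fixed in 4% paraformaldehyde for 15 min, and permeabilized with 0.5% Triton X-100. Blocked in PBS/2% BSA, stained with anti-beta-tubulin (1:250) and Alexa 488 anti-mouse (1:250), and mounted with DAPI. Imaged by wide-field deconvolution microscopy.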

The target in test [17] is T2, Tubulin (Homo sapiens). Put plainly: Induction of microtubule disruption in human KB7D cells assessed as polymerized fraction at 0.1 uM measured after 16 hrs by SDS-PAGE analysis (reference value: 26.4 to 29%). It counts as cell-based. The essentials:
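KB-Vin or KB-7D cells treated 16 h, then lysed 5 min at 37 °C in the dark in hypotonic buffer (1% NP-40, 1 mmol/L MgCl2, 2 mmol/L EGTA, 50 mmol/L Tris-HCl pH 6.8, protease inhibitors). Spun 13000 rpm, 10 min, room temperature. Soluble supernatant and resuspended polymerized pellet run on SDS-PAGE.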

With `COc1ccc(S(=O)(=O)Nc2ccccc2NCc2ccc(C(=O)Nc3ccccc3N)cc2)cc1`, the concentration for 50% growth inhibition (GI50) in the test with KB was found to be 10 nM; in [1], 12 nM. For the same compound, the IC50 on Histone deacetylase 2 was 1470 nM; in test [2], 2270 nM; at Histone deacetylase 8, above 10000 nM. Also, the Activity result in the test with KB-VIN [3] was “Dose-dependent effect”; in the test with KB7D [4], “Dose-dependent effect”; in the test on KB7D [5] it was “Dose-dependent effect”; on Tubulin (Homo sapiens) [17] it was 13.3%. Moreover, the outcome in the test with KB-VIN [6], in the test on KB-VIN [7], with KB-VIN [8], in the test on KB-VIN [9], in the test with KB-VIN [10] and in the test on KB-VIN [11] was Active. The result in the test with KB-VIN [12], in the test with KB7D [13], in the test on KB7D [14], with KB7D [15] and at Tubulin (Homo sapiens) [16] was Active.
